Series [1] can be described thus: Cytotoxicity against mouse RAW264.7 cells assessed as cell viability by MTT assay. The class given is cell-based. The arrangement: concentration or dose not given beside the values. The following applies: read-out: Activity. In outline: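 After the 17–20 h LPS co-treatment of RAW 264.7 cells (0.1% DMSO vehicle), the supernatant was removed and MTT (0.05 mg/mL) was added. Cells were held at 37 °C for 4 h. Formazan was dissolved in 100% DMSO and absorbance was read at 570 nm. Results are given as % viability. Culture viability before use was >95% by trypan blue.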
For orientation: Tetrazolium dyes change colour on reduction, which living cells bring about.

For series [2], the system named is RAW264.7. The series can be described thus: Inhibition of IFN-gamma/LPS-induced PGE2 production in mouse RAW264.7 cells at 50 uM after 17 to 20 hrs by EIA method. Type of series: functional. In outline:
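In RAW 264.7 cells seeded at 4 × 10⁵/well and attached for 2 h at 37 °C, compound was added with LPS, using 0.1% final DMSO as vehicle. Incubation ran 17–20 h at 37 °C, 5% CO₂. Supernatant PGE₂ was quantified by EIA from a standard curve and expressed as percent inhibition at a single test concentration.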

Series [3] deals with RAW264.7. The series can be described thus: Inhibition of IFN-gamma/LPS-induced nitric oxide production in mouse RAW264.7 cells by Griess assay. The class given is functional, cell-based. On the technique in general: The Griess reaction detects nitrite, a stable product of nitric oxide.
For series [4], the system named is RAW264.7. The series can be described thus: Inhibition of IFN-gamma/LPS-induced PGE2 production in mouse RAW264.7 cells after 17 to 20 hrs by EIA method. The class given is functional, cell-based. In outline: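 RAW 264.7 cells (4 × 10⁵/well) attached for 2 h at 37 °C, 5% CO₂. They were then co-incubated with LPS and compound in DMSO (0.1% final) for 17–20 h. Supernatant PGE₂ was measured by EIA against a standard curve. Dose-response testing spanned 0.78 to 50; group differences were tested by one-way ANOVA with Dunnett's test.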

pIC50: −log10 of the molar value. Calls of active or inactive are those of the source. No cut-off for these calls is given here.

As to `CC(C)=CCOc1ccc2c(c1)O/C(=C\c1ccc(C)cc1)C2=O`, the viability in series [1] was > 100%. In addition, 50 µM produced 43% inhibition in the series with RAW264.7 [2].
Regarding `COc1ccc2c(c1)O/C(=C\c1ccc(OC)c(OC)c1)C2=O`, the viability in series [1] is > 100%. In the series with RAW264.7 [2], the inhibition (commonly the share of the control response that was lost under treatment) at 50 µM turned out to be 76%.
Regarding `COc1ccc2c(=O)c(OCC=C(C)C)c(-c3ccc(C)cc3)oc2c1`, the viability in series [1] is > 100%. The same compound displayed an inhibition at 50 µM in the series on RAW264.7 [2] of 41%.
`COc1cc2c(cc1CC=C(C)C)C(=O)/C(=C/c1ccc(OC)c(OC)c1)O2`: the viability in series [1] is > 100%. In the series with RAW264.7 [2], this compound had an inhibition at 50 µM of 83%.
Regarding `COc1cc(O)c(C(=O)/C=C/c2ccc(Br)cc2)cc1CC=C(C)C`, the viability in series [1] is > 100%. At 50 µM the inhibition in the series with RAW264.7 [2] was 70%.
`COc1cc(O)c(C(=O)/C=C/c2cccc(-c3ccc(F)cc3)c2)cc1CC=C(C)C`: the viability in series [1] was > 100%. Moreover, in the series on RAW264.7 [2], the inhibition result is “inactive”.
As for `COc1ccc(C(=O)/C=C/c2ccc(OC)c(OC)c2)c(O)c1`, the viability in series [1] was > 100%. Also, the inhibition at 50 µM in the series on RAW264.7 [2] amounted to 75%.
`COc1cc(O)c(C(=O)/C=C/c2ccc(OC)c(OC)c2)cc1CC=C(C)C`: the figures for the pIC50 in the series on RAW264.7 [3] and in the series on RAW264.7 [4] were 4.86 and 5.68, respectively. The viability in series [1] was > 100%. 50 µM produced 90% inhibition in the series with RAW264.7 [2].
Turning to `COc1cc(O)c(C(=O)/C=C/c2ccc(O)c(O)c2)cc1CC=C(C)C`, the viability in series [1] is > 100%. The compound further had an inhibition at 50 µM in the series with RAW264.7 [2] of 61%.
With `COc1cc2c(cc1CC=C(C)C)C(=O)/C(=C/c1ccc(C)cc1)O2`, the viability in series [1] is > 100%. Also, in the series on RAW264.7 [2], the inhibition result was “inactive”.
Take `COc1ccc2c(=O)c(O)c(-c3ccc(OC)c(OC)c3)oc2c1`: the viability in series [1] is 82%. Also, the inhibition at 50 µM in the series on RAW264.7 [2] came to 80%.
As to `COc1ccc2c(=O)c(O)c(-c3ccc(C)cc3)oc2c1`, the viability in series [1] is 78%. This compound displayed an inhibition at 50 µM in the series with RAW264.7 [2] of 70%.
In the case of `COc1cc(O)c(C(=O)/C=C/c2ccc(C)cc2)cc1CC=C(C)C`, the viability in series [1] is > 100%. The compound further displayed an inhibition at 50 µM in the series on RAW264.7 [2] of 64%.
`COc1ccc2c(c1)O/C(=C\c1ccc(C)cc1)C2=O`: the viability in series [1] was > 100%. Testing at 50 µM in the series with RAW264.7 [2] gave an inhibition of 78%.
As to `CS(=O)(=O)Nc1ccc([N+](=O)[O-])cc1OC1CCCCC1` [NS-398], in series [1], the viability is > 100%. Besides, in the series on RAW264.7 [2], the inhibition at 50 µM is 97%. The pIC50 (commonly the negative decadic logarithm of the IC50, by convention in mol/L) in the series with RAW264.7 [4] was 7.00.
With `CC(C)=CCOc1ccc(/C=C2\Oc3ccccc3C2=O)cc1`, the viability in series [1] is > 100%. This compound showed an inhibition at 50 µM in the series with RAW264.7 [2] of 77%.
Regarding `COc1ccc(C(=O)/C=C/c2ccc(C)cc2)c(O)c1`, the viability in series [1] came to 97%. Besides, the inhibition entry in the series on RAW264.7 [2] is “inactive”.
Regarding `COc1ccc2c(=O)c(OCC=C(C)C)c(-c3ccc(OC)c(OC)c3)oc2c1`, in series [1], the viability was > 100%. For the same compound, in the series with RAW264.7 [2], testing at 50 µM gave an inhibition of 58%.
For `COc1cc(O)c(C(=O)/C=C/c2ccc(-c3ccc(F)cc3)cc2)cc1CC=C(C)C`, the viability in series [1] is > 100%. The inhibition at 50 µM in the series on RAW264.7 [2] stood at 63%.

The values above are taken from ChEMBL document CHEMBL3352056, “Inhibition of prostaglandin E(2) production by synthetic minor prenylated chalcones and flavonoids: synthesis, biological activity, crystal structure, and in silico evaluation” (Bioorg Med Chem Lett, 2014).
